One assay has as its target T1, Vav3 5X in LNCaP cells (Homo sapiens, UniProt Q9UKW4, R523S/T522M/T537L/V524P/Y539K).
T1 sequence (Q9UKW4 1-847 T522M/R523S/V524P/T537L/Y539K): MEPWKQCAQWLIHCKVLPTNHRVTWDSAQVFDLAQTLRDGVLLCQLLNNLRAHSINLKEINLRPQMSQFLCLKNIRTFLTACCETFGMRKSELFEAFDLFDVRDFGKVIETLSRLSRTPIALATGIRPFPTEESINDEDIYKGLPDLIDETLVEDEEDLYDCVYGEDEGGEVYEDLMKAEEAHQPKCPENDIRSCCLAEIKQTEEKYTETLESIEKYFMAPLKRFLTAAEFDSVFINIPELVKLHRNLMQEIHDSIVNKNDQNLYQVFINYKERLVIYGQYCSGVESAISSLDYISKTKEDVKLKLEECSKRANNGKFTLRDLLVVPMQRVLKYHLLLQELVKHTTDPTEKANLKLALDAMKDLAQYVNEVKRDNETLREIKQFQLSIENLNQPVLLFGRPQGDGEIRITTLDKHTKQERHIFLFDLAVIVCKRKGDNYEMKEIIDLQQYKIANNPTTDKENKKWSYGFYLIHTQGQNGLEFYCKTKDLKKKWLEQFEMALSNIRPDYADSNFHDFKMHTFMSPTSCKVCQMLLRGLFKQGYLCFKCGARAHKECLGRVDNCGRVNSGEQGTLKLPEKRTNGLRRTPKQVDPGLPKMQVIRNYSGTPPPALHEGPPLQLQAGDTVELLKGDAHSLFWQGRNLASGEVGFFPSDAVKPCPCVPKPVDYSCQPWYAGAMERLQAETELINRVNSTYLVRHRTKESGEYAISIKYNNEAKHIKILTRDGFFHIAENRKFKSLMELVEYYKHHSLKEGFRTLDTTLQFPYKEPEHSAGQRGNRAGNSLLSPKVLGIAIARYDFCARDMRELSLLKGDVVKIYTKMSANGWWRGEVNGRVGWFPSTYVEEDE
Description: Membrane translocation of GFP-tagged protein, confocal microscopy. It is filed as cell-based. Conditions: 10 μM PMA. Summed up: (§1)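 LNCaP cells (passage 3–20) grown in RPMI 1640 with 10% FBS and 2 mM L-glutamine at 37°C, transfected with GFP constructs at 75% confluency; PMA added 24 h later. Confocal imaging with 488 nm excitation and 535–553 nm emission. Membrane/cytoplasm mean-intensity ratio from 3 membrane and 3 cytoplasm regions (~5 μm²) at 0, 5, 10, 30, 45 min (120 min where indicated). Mean ± SEM, ≥3 cells in each of ≥3 independent experiments; Student's t-test.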

Assay [1] addresses T2, full length Vav3 wild-type in LNCaP cells (Homo sapiens, UniProt Q9UKW4).
T2 sequence (Q9UKW4 1-847): T1 sequence (Q9UKW4 1-847 T522M/R523S/V524P/T537L/Y539K) with M522T, S523R, P524V, L537T, K539Y
Described as above. It is filed as cell-based. The note with it: 10 μM PMA. The essentials: as §1

For another assay, the target named is T3, Vav3 CaWT in LNCaP cells (Homo sapiens, UniProt Q9UKW4).
T3 sequence (Q9UKW4 177-847 limits assumed): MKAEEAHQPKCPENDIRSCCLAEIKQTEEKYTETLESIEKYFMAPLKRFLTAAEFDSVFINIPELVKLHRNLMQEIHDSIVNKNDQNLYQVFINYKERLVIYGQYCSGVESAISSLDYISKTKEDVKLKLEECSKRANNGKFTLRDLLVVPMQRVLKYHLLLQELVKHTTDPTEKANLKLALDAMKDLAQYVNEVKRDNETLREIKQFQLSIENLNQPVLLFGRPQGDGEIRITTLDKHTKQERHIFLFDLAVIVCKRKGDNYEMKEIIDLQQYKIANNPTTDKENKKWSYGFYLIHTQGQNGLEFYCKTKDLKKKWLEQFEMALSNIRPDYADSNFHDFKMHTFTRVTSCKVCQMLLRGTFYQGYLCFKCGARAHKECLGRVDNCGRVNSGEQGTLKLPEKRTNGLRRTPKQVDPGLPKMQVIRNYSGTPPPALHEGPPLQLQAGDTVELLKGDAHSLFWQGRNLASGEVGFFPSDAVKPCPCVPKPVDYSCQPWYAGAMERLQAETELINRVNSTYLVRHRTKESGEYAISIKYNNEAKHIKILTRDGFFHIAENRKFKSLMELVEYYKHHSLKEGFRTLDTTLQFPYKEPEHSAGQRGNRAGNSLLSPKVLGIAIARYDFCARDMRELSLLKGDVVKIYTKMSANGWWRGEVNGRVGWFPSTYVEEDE
The description is as above. Conditions: 10 μM PMA. It is filed as cell-based. Summed up: as §1

For assay [2], the system named is C1 domain of PKCδ with the corresponding residues in the Vav1 C1 domain. The note with it: five amino acids replaced; ref [17]; cited from earlier work.
The target in a further assay is Vav1 C1 2X (T24L/Y26K). The note with it: GST-tagged C1 domain; NA, no activity; ref [17]; cited from earlier work.
Assay [3] addresses T4, Vav2 C1 5X (D9M/K10S/T11P/T24L/Y26K) (Homo sapiens, UniProt P52735, D532M/K533S/T534P/T547L/Y549K).
T4 sequence (P52735 523-572 D532M/K533S/T534P/T547L/Y549K): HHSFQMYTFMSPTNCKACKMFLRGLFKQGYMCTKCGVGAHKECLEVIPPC
Description: [3H]PDBu binding, polyethylene glycol precipitation assay. The essentials: (§2)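 GST-fused C1 domain, cloned into pGEX-5x-1 and expressed in BL21 cells. Cultures grown in LB at 37°C to OD 0.5, induced with 0.5 mM IPTG, then grown 4 h at 37°C. Cells lysed with bacterial extraction reagent; protein purified and eluted on a GST spin column. Kd for [3H]PDBu determined by polyethylene glycol precipitation. Values are mean ± SEM of three experiments.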

The target of assay [4] is T5, Vav3 C1 3X (T9M/R10S/V11P) (Homo sapiens, UniProt Q9UKW4, R523S/T522M/V524P).
T5 sequence (Q9UKW4 513-562 T522M/R523S/V524P): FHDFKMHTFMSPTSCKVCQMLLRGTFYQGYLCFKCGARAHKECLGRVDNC
Description: [3H]PDBu binding, polyethylene glycol precipitation assay. Summed up: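 GST-fused C1 domain, cloned into pGEX-5x-1 and expressed in BL21 cells. Cultures grown in LB at 37°C to OD 0.5, induced with 0.5 mM IPTG, then grown 4 h at 37°C. Cells lysed with bacterial extraction reagent; protein purified and eluted on a GST spin column. Kd for [3H]PDBu determined by polyethylene glycol precipitation. Values are mean ± SEM of two replicates.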

The target in assay [5] is Vav1 C1 3X (E9M/E10S/T11P). Conditions: ref [17], cited from earlier work.
The target in assay [6] is Vav1 C1 5X (E9M/E10S/T11P/T24L/Y26K). Conditions: ref [17], cited from earlier work.
Another assay concerns the target T6, Vav3 C1 2X (T24L/Y26K) (Homo sapiens, UniProt Q9UKW4, T537L/Y539K).
T6 sequence (Q9UKW4 513-562 T537L/Y539K): T5 sequence (Q9UKW4 513-562 T522M/R523S/V524P) with M10T, S11R, P12V, T25L, Y27K
Nature of the assay: [3H]PDBu binding, polyethylene glycol precipitation assay. Summed up:
as §2

The target in a further assay is Vav1 C1 WT. The note with it: GST-tagged C1 domain; NA, no activity; ref [17]; cited from earlier work.
Assay [7] concerns the target T7, Vav3 C1 5X (T9M/R10S/V11P/T24L/Y26K) (Homo sapiens, UniProt Q9UKW4, R523S/T522M/T537L/V524P/Y539K).
T7 sequence (Q9UKW4 513-562 T522M/R523S/V524P/T537L/Y539K): T5 sequence (Q9UKW4 513-562 T522M/R523S/V524P) with T25L, Y27K
Nature of the assay: [3H]PDBu binding, polyethylene glycol precipitation assay. The essentials: as §2

Where [8] appears, read: GST-tagged C1 domain, mean ± SEM of triplicate experiments.

Residue numbers refer to the chain shown, from its start.

`CCCCCCCCCCCCCC(=O)O[C@@H]1[C@@H](C)[C@@]2(O)[C@@H](C=C(CO)C[C@]3(O)C(=O)C(C)=C[C@@H]23)[C@@H]2C(C)(C)[C@]12OC(C)=O` [PMA, phorbol 12-myristate 13-acetate]: the “membrane translocation in response to phorbol ester” value on Vav3 5X in LNCaP cells was “became visible after 10 min but became more evident after 2 h”; in assay [1], “neither the wild-type Vav3 nor the Vav3 CaWT translocated”; on Vav3 CaWT in LNCaP cells, “neither the wild-type Vav3 nor the Vav3 CaWT translocated”.

Consider `CCCC(=O)O[C@@H]1[C@@H](C)[C@@]2(O)[C@@H](C=C(CO)C[C@]3(O)C(=O)C(C)=C[C@@H]23)[C@@H]2C(C)(C)[C@]12OC(=O)CCC` [PDBu, Phorbol 12,13-dibutyrate], for which the PDBu binding affinity entry in assay [2] was “abolished detectable PDBu binding affinity”. Moreover, the Kd (usually the constant that tells how readily two partners part at equilibrium) on Vav1 C1 2X (T24L/Y26K) was “did not restore phorbol ester binding”; in [3] (setting [8]), 650.7 ± 2.6 nM; in assay [4] (GST-tagged C1 domain, mean ± SEM, only 2 replicates), 840 ± 120 nM; in assay [5] (GST-tagged C1 domain), 7.33 ± 0.49 µM; in assay [6] (GST-tagged C1 domain) it was 1.05 ± 0.14 nM; on Vav3 C1 2X (T24L/Y26K) (setting [8]) it was 188 ± 35 nM. In addition, the figures for the dissociation constant (Kd) entry (on Vav1 C1 WT; in assay [7] (setting [8])) were “no detectable binding” and 4.7 ± 0.8 nM, respectively. For the same compound, the “Relative to PKCδ C1b” value is given as 3370 × in [3]; 4380 × in assay [4]; 38,000 × in [5]; 5.4× in [6]; 938 × on Vav3 C1 2X (T24L/Y26K); 23.5× in assay [7].

These data come from publication PMC5651187 (Cellular signalling, 2017).
